Reference: ChEMBL document CHEMBL1641583, “Design, synthesis, and biological evaluation of N-acetyl-S-(p-chlorophenylcarbamoyl)cysteine and its analogs as a novel class of anticancer agents” (Bioorg Med Chem, 2011)
Converted amounts (≈) assume the structure as drawn. The source made the active and inactive calls. No cut-off for these calls is given here.

Columns and labels:
[1] = system: UACC-62; assay: Cytotoxicity against human UACC62 cells after 6 days by MTT assay; format: functional, cell-based; conditions: UACC-62, 144 h
[2] = Cytotoxicity against human GC3/C1 cells after 6 days by MTT assay; format: functional, cell-based; conditions: GC3/C1, 144 h
[3] = system: OVCAR-3; assay: Cytotoxicity against human OVCAR3 cells after 6 days by MTT assay; format: functional, cell-based; conditions: OVCAR-3, 144 h
[4] = system: SK-MEL-2; assay: Cytotoxicity against human SK-MEL-2 cells after 6 days by MTT assay; format: functional, cell-based; conditions: SK-MEL-2, 144 h
[5] = system: UACC-62; assay: Cytotoxicity against human UACC62 cells after 1 to 3 days by MTT assay; format: functional, cell-based
[6] = system: OVCAR-3; assay: Cytotoxicity against human OVCAR3 cells after 1 to 3 days by MTT assay; format: functional, cell-based
[7] = system: SK-MEL-2; assay: Cytotoxicity against human SK-MEL-2 cells after 1 to 3 days by MTT assay; format: functional, cell-based
[8] = system: UACC-62; assay: Ratio of compound IC50 to dacarbazine IC50 for human UACC62 cells; format: functional
[9] = system: SK-MEL-2; assay: Ratio of compound IC50 to dacarbazine IC50 for human SK-MEL-2 cells; format: functional
[10] = Solubility of the compound in ethyl acetate; format: physicochemical
How it was run: (§1)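 Solubility measured in ethyl acetate and in 0.1 M phosphate buffer pH 7.4; reported in mg/mL.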

[11] = Solubility of the compound in 0.1 M phosphate buffer at pH 7.4; format: physicochemical; how it was run: as §1
[12] = system: PC-3; assay: Cytotoxicity against human PC3 cells after 6 days by MTT assay; format: functional, cell-based
[13] = system: NCI-H226; assay: Cytotoxicity against human NCI-H226 cells after 6 days by MTT assay; format: functional, cell-based
[14] = system: UO-31; assay: Cytotoxicity against human UO31 cells after 6 days by MTT assay; format: functional, cell-based
[15] = system: A-431; assay: Cytotoxicity against human A431 cells after 6 days by MTT assay; format: functional, cell-based
[16] = Cytotoxicity against african green monkey CV1 cells after 6 days by MTT assay; format: cell-based; conditions: Chlorocebus aethiops, CV-1, 144 h
[17] = system: UACC-62; assay: Cell cycle arrest in human UACC62 cells assessed as DNA accumulation at 0.01 to 1 uM after 6 days using propidium iodide staining by flow cytometry; format: functional, cell-based
How it was run: (§2)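 Cells seeded in 75 cm² flasks (GC3/c1 0.3 million, UACC-62 0.14 million) in RPMI 1640/10% FBS, exposed 6 days; adherent cells only trypsinized, PBS-washed, 1 million fixed in 70% ethanol at 4 °C, RNase A 30 min 37 °C, propidium iodide 30 min dark at room temperature; DNA content by flow cytometry; mean ± SD, three independent experiments.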

[18] = Cell cycle arrest in human GC3/C1 cells assessed as DNA accumulation at 0.01 to 1 uM after 6 days using propidium iodide staining by flow cytometry; format: functional, cell-based; how it was run: as §2
[19] = system: UACC-62; assay: Induction of apoptosis in human UACC62 cells assessed as translocation of phosphatidylserine from inner layer to outer layer of cell membrane after 6 days using annexin V staining by flow cytometry; format: functional, cell-based
How it was run: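 UACC-62 plated and dosed in 96-well format as for cytotoxicity, 6 days; adherent plus floating cells trypsinized, PBS-washed, 1×10^6 cells/mL in annexin-binding buffer; ~1×10^5 cells stained with Alexa Fluor 488 annexin V and PI 15 min dark, room temperature; early plus late apoptotic fractions summed by flow cytometry; mean ± SD, three experiments.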

[20] = system: UACC-62; assay: Induction of apoptosis in human UACC62 cells assessed as translocation of phosphatidylserine from inner layer to outer layer of cell membrane at > 1 uM after 6 days using annexin V staining by flow cytometry; format: functional, cell-based

## CC(=O)N[C@@H](CSC(=O)Nc1cccc2ccccc12)C(=O)O
[1]
  IC50: > 200 µM
[2]
  IC50: > 200 µM
[3]
  IC50: > 200 µM

## CC(=O)N[C@@H](CSC(=O)Nc1ccc(F)cc1)C(=O)O
[1]
  IC50: 0.036 µM
[2]
  IC50: 114 µM
[3]
  IC50: > 200 µM
[4]
  IC50: 0.43 µM
[5]
  Activity: inactive
[6]
  Activity: inactive
[7]
  Activity: inactive
[8]
  Ratio IC50: 328
[9]
  Ratio IC50: 279
[10]
  solubility: 388 mg/mL (≈ 1290 mM)
[11]
  solubility: 26 mg/mL (≈ 86.6 mM)

## COc1ccccc1CNC(=O)SC[C@H](NC(C)=O)C(=O)O
[1]
  IC50: > 200 µM
[2]
  IC50: > 200 µM
[3]
  IC50: > 200 µM

## CC(=O)N[C@@H](CSC(=O)Nc1ccc(Cl)cc1)C(=O)O
[1]
  IC50: 0.024 µM
[2]
  IC50: 8.13 µM
[3]
  IC50: > 200 µM
[4]
  IC50: 0.008 µM
[5]
  Activity: inactive
[6]
  Activity: inactive
[7]
  Activity: inactive
[8]
  Ratio IC50: 490
[9]
  Ratio IC50: 16000
[12]
  Activity: inactive
[13]
  Activity: inactive
[14]
  Activity: inactive
[15]
  Activity: inactive
[16]
  IC50: 522 µM
[10]
  solubility: 721 mg/mL (≈ 2280 mM)
[11]
  solubility: 26 mg/mL (≈ 82.1 mM)
[17]
  Activity: inactive
[18]
  Activity: inactive
[19]
  Activity: Dose-dependent effect
[20]
  Activity: inactive

## COc1ccc(OC)c(NC(=O)SC[C@H](NC(C)=O)C(=O)O)c1
[1]
  IC50: > 200 µM
[2]
  IC50: > 200 µM
[3]
  IC50: > 200 µM

## CN(C)/N=N/c1[nH]cnc1C(N)=O [DACARBAZINE]
[1]
  IC50: 11.8 µM
[2]
  IC50: 7.67 µM
[3]
  IC50: 17.7 µM
[4]
  IC50: 120 µM

## CC(=O)N[C@@H](CSC(=O)Nc1ccc(Br)cc1)C(=O)O
[1]
  IC50: 0.32 µM
[2]
  IC50: 63.5 µM
[3]
  IC50: > 200 µM
[4]
  IC50: 0.12 µM
[5]
  Activity: inactive
[6]
  Activity: inactive
[7]
  Activity: inactive
[8]
  Ratio IC50: 37
[9]
  Ratio IC50: 1000
[10]
  solubility: 50 mg/mL (≈ 138 mM)
[11]
  solubility: 24 mg/mL (≈ 66.4 mM)

## CC(=O)N[C@@H](CSC(=O)Nc1ccc(C(F)(F)F)cc1[N+](=O)[O-])C(=O)O
[1]
  IC50: > 200 µM
[2]
  IC50: > 200 µM
[3]
  IC50: > 200 µM

## CC(=O)N[C@@H](CSC(=O)Nc1ccccc1)C(=O)O
[1]
  IC50: 125 µM
[2]
  IC50: 178 µM
[3]
  IC50: 153 µM

## CC(=O)N[C@@H](CSC(=O)Nc1cccc(Cl)c1)C(=O)O
[1]
  IC50: > 200 µM
[2]
  IC50: > 200 µM
[3]
  IC50: > 200 µM

## CC(=O)N[C@@H](CSC(=O)Nc1cc(Cl)cc(Cl)c1)C(=O)O
[1]
  IC50: > 200 µM
[2]
  IC50: > 200 µM
[3]
  IC50: > 200 µM

## CC(=O)N[C@@H](CSC(=O)Nc1ccc([N+](=O)[O-])cc1Cl)C(=O)O
[1]
  IC50: > 200 µM
[2]
  IC50: > 200 µM
[3]
  IC50: > 200 µM

## COc1ccc(NC(=O)SC[C@H](NC(C)=O)C(=O)O)cc1
[1]
  IC50: 75.2 µM
[2]
  IC50: > 200 µM
[3]
  IC50: > 200 µM

## COc1ccccc1NC(=O)SC[C@H](NC(C)=O)C(=O)O
[1]
  IC50: > 200 µM
[2]
  IC50: > 200 µM
[3]
  IC50: > 200 µM

## CC(=O)N[C@@H](CSC(=O)Nc1ccc(I)cc1)C(=O)O
[1]
  IC50: 46.2 µM
[2]
  IC50: > 200 µM
[3]
  IC50: > 200 µM

## CC(=O)N[C@@H](CSC(=O)Nc1ccccc1Cl)C(=O)O
[1]
  IC50: > 200 µM
[2]
  IC50: > 200 µM
[3]
  IC50: > 200 µM

## CC(=O)N[C@@H](CSC(=O)NCc1ccc(Cl)cc1)C(=O)O
[1]
  IC50: > 200 µM
[2]
  IC50: > 200 µM
[3]
  IC50: > 200 µM

## CC(=O)N[C@@H](CSC(=O)Nc1ccccc1F)C(=O)O
[1]
  IC50: > 200 µM
[2]
  IC50: > 200 µM
[3]
  IC50: > 200 µM

## CSc1ccccc1NC(=O)SC[C@H](NC(C)=O)C(=O)O
[1]
  IC50: > 200 µM
[2]
  IC50: > 200 µM
[3]
  IC50: > 200 µM
